# Measurements taken from ChEMBL document CHEMBL6096700, “Modulation of Mitochondria-Endoplasmic Reticulum Contacts (MERCs) by Small Molecules as a New Strategy for Restoring Lipid Metabolism in an Amyotrophic Lateral Sclerosis Model” (J Med Chem, 2025).
# pEC50: −log10 of the molar value. The source made the active and inactive calls. Where a SMILES comes first, the peptide text is derived from it. The star is where a group is joined. Cbz = O=C(OCc1ccccc1)*
# Legend:
# [1] = Permeability of compound incubated for 2.5 hrs by PAMPA; type: ADME
# In short: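 PAMPA-BBB: compounds in PBS/EtOH 70:30, pH 7.4, placed in a donor plate over a filter coated with porcine brain lipid in dodecane (20 mg/mL), with phosphate-buffer acceptor. Incubated 2 h 30 min at RT. Acceptor concentration read by absorbance at 2–5 wavelengths, three wells, two runs (mean ± SD). Ten reference drugs; CNS+ if Pe >4.4 × 10–6 cm s–1.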
# HCT-116 [2] = assay: Induction of extracellular NBD-labeled cholesterol uptake in human HCT-116 cells at 1 uM incubated for 24 hrs followed by NBD-labeled cholesterol addition measured after 1 to 3 hrs by fluorescence based assay; type: functional, cell-based; settings: time 25-27 hrs
# In short: (§1)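 HCT116 cells seeded 24 h at 37 °C, 5% CO2, then treated with compound for 24 h. NBD-cholesterol added for 1 and 3 h. Cells washed three times with PBS, fluorescence read at 469/537 nm, compared with untreated cells. Mean ± SEM of three independent experiments.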
# HCT-116 [3] = assay: Cytotoxicity against human HCT-116 cells assessed as cell viability at 1 uM incubated for 24 hrs by MTT assay; type: toxicity, cell-based; settings: hct-116, 24 h
# In short: (§2)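 HCT116 cells grown in phenol red-free McCoy's 5A with 10% FBS and 1% penicillin/streptomycin. Exposed 24 h to compound at 1, 5 or 10 μM. Viability measured by MTT reduction to formazan read by absorbance, expressed as percent of untreated controls. Safety threshold >80% viability. Mean ± SEM of three independent experiments.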
# [4] = Modulation of mitochondria-endoplasmic reticulum contacts in human HCT-116 cells expressing MERLIN by BRET assay; type: functional, cell-based
# In short: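 MERLIN-HCT116 BRET biosensor cells (RLuc8 donor, mVenus acceptor) seeded at 4500/well for 24 h, then treated with compound overnight. Coelenterazine h 5 μM added for 8 min in the dark, read at RT. BRET = acceptor/donor emission minus RLuc8-only background, with DMSO, RLuc8 and RLuc8-mVenus controls; plates kept if Z'>0.7.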
# HCT-116 [5] = assay: Cytotoxicity against human HCT-116 cells assessed as cell viability at 5 uM incubated for 24 hrs by MTT assay; type: toxicity, cell-based; settings: hct-116, 24 h; in short: as §2
# HCT-116 [6] = assay: Modulation of mitochondria-endoplasmic reticulum contacts in human HCT-116 cells at 25 uM incubated for 1 hr by TEM analysis; type: functional, cell-based
# Lymphoblastoid cell [7] = assay: Improvement in spare respiratory capacity in patient-derived Sporadic ALS lymphoblastoid cells at 5 uM incubated for 24 hrs by Seahorse XF analysis; type: functional, cell-based; settings: Homo sapiens
# In short: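 Control and sALS lymphoblasts plated at 200,000 cells/well on poly-L-lysine and cultured 24 h ± compound (5 μM). Then moved to bicarbonate-free DMEM with 2 mM glutamine, 5 mM glucose, 2% FBS, 1 mM pyruvate and 5 mM HEPES pH 7.4, 1 h without CO2. Seahorse Mito Stress OCR: basal, oligomycin 1 μM, FCCP 3 μM, antimycin/rotenone 2.5 μM each. Four replicates, mean ± SEM.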
# Lymphoblastoid cell [8] = assay: Induction of extracellular NBD-labeled cholesterol uptake in patient-derived lymphoblastoid cells at 5 uM incubated for 24 hrs followed by NBD-labeled cholesterol addition measured after 1 hr in presence of SSO by fluorescence based assay; type: functional; settings: Homo sapiens, time 25.0 hrs
# Lymphoblastoid cell [9] = assay: Induction of lipid droplet formation in patient-derived Sporadic ALS lymphoblastoid cells at 5 uM incubated for 24 hrs by LipidTOX Green/DAPI staining based analysis; type: functional; settings: Homo sapiens
# In short: (§3)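 Control and sporadic ALS lymphoblastoid cells treated 24 h with compound at 5 μM or vehicle, fixed in 4% PFA, washed in PBS. Lipid droplets stained 2 h with LipidTOX Green, nuclei with DAPI. Confocal imaging and image-based quantification of >100 cells per condition; mean ± SEM.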
# Lymphoblastoid cell [10] = assay: Induction of extracellular NBD-labeled cholesterol uptake in patient-derived Sporadic ALS lymphoblastoid cells at 5 uM incubated for 24 hrs followed by NBD-labeled cholesterol addition measured after 1 hr in presence of […] by fluorescence based assay; type: functional; settings: Homo sapiens, time 25.0 hrs
# In short: (§4)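 Lymphoblastoid lines from controls (C100, C112) and sporadic ALS patients (E2, E4) treated 24 h with compound at 5 μM. BLT1, SSO or EZE (10 μM) added 15 min before NBD-cholesterol, which was left for 1 h. Cells washed three times with PBS, fluorescence read at 469/537 nm. Run in triplicate; mean ± SEM.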
# Lymphoblastoid cell [11] = assay: Modulation of mitochondria-endoplasmic reticulum contacts in patient-derived Sporadic ALS lymphoblastoid cells at 5 uM incubated for 24 hrs by Seahorse XF analysis; type: functional, cell-based; settings: Homo sapiens
# Lymphoblastoid cell [12] = assay: Induction of extracellular NBD-labeled cholesterol uptake in patient-derived Sporadic ALS lymphoblastoid cells at 5 uM incubated for 24 hrs followed by NBD-labeled cholesterol addition measured after 1 hr in presence of SSO by fluorescence based assay; type: functional; settings: Homo sapiens, time 25.0 hrs; in short: as §4
# Lymphoblastoid cell [13] = assay: Restoration of mitochondrial cristae structure in patient-derived Sporadic ALS lymphoblastoid cells at 5 uM incubated for 24 hrs by TEM analysis; type: functional, cell-based; settings: Homo sapiens
# In short: (§5)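 Control and sporadic ALS lymphoblasts with or without compound (5 μM, 24 h) were fixed 4 h at 4 °C in 4% paraformaldehyde/2.5% glutaraldehyde in 0.1 M phosphate pH 7.3. Postfixed in osmium tetroxide/potassium ferrocyanide, acetone-dehydrated, Spurr-embedded. 60 nm sections stained with lead citrate and imaged by TEM at 80 kV.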
# Lymphoblastoid cell [14] = assay: Induction of lipid droplet formation in patient-derived Sporadic ALS lymphoblastoid cells at 5 uM incubated for 24 hrs by TEM analysis; type: functional, cell-based; settings: Homo sapiens; in short: as §5
# HCT-116 [15] = assay: Induction of extracellular NBD-labeled cholesterol uptake in human HCT-116 cells at 5 uM incubated for 24 hrs followed by NBD-labeled cholesterol addition measured after 3 hrs by fluorescence based assay; type: functional, cell-based; settings: time 27.0 hrs; in short: as §1
# Lymphoblastoid cell [16] = assay: Induction of extracellular NBD-labeled cholesterol uptake in patient-derived lymphoblastoid cells at 5 uM incubated for 24 hrs followed by NBD-labeled cholesterol addition measured after 1 hr in presence of EZE by fluorescence based assay; type: functional; settings: Homo sapiens, time 25.0 hrs
# Lymphoblastoid cell [17] = assay: Induction of cholesteryl ester formation in patient-derived lymphoblastoid cells at 5 uM incubated for 24 hrs by Amplex assay; type: functional, cell-based; settings: Homo sapiens
# In short: (§6)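 Control and sporadic ALS lymphoblastoid cells treated 24 h with compound at 5 μM or vehicle. Lipids extracted from equal cell amounts with chloroform:methanol 2:1 (v/v). Organic phase dried, resuspended in assay buffer, and cholesteryl esters quantified with the Amplex cholesterol kit. Individual values reported.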
# Lymphoblastoid cell [18] = assay: Induction of cholesteryl ester formation in patient-derived Sporadic ALS lymphoblastoid cells at 5 uM incubated for 24 hrs by Amplex assay; type: functional, cell-based; settings: Homo sapiens; in short: as §6
# Lymphoblastoid cell [19] = assay: Induction of extracellular NBD-labeled cholesterol uptake in patient-derived Sporadic ALS lymphoblastoid cells at 5 uM incubated for 24 hrs followed by NBD-labeled cholesterol addition measured after 1 hr by fluorescence based assay; type: functional; settings: Homo sapiens, time 25.0 hrs
# Lymphoblastoid cell [20] = assay: Induction of extracellular NBD-labeled cholesterol uptake in patient-derived SOD1 ALS lymphoblastoid cells at 5 uM incubated for 24 hrs followed by NBD-labeled cholesterol addition measured after 1 hr by fluorescence based assay; type: functional; settings: Homo sapiens, time 25.0 hrs
# Lymphoblastoid cell [21] = assay: Induction of extracellular NBD-labeled cholesterol uptake in patient-derived Sporadic ALS lymphoblastoid cells at 5 uM incubated for 24 hrs followed by NBD-labeled cholesterol addition measured after 1 hr in presence of EZE by fluorescence based assay; type: functional; settings: Homo sapiens, time 25.0 hrs; in short: as §4
# Lymphoblastoid cell [22] = assay: Induction of lipid droplet formation in patient-derived lymphoblastoid cells at 5 uM incubated for 24 hrs by LipidTOX Green/DAPI staining based analysis; type: functional; settings: Homo sapiens; in short: as §3
# Lymphoblastoid cell [23] = assay: Induction of extracellular NBD-labeled cholesterol uptake in patient-derived lymphoblastoid cells at 5 uM incubated for 24 hrs followed by NBD-labeled cholesterol addition measured after 1 hr in presence of […] by fluorescence based assay; type: functional; settings: Homo sapiens, time 25.0 hrs
# Lymphoblastoid cell [24] = assay: Induction of extracellular NBD-labeled cholesterol uptake in patient-derived C9orf72-mutated familial ALS lymphoblastoid cells at 5 uM incubated for 24 hrs followed by NBD-labeled cholesterol addition measured after 1 hr by fluorescence based assay; type: functional; settings: Homo sapiens, time 25.0 hrs
Compound,permeability [1],pEC50 [4],Activity (HCT-116 [2]),Activity (HCT-116 [3]),other results
O=C(Nc1ccc([N+](=O)[O-])cc1Cl)c1cccc2ccccc12,–,5.48,–,–,–
CNC(=O)c1ccc(NC(=O)c2cc(Cl)ccc2O)cc1,–,4.99,–,–,–
O=C(Nc1ccc(F)cc1)c1cc(Cl)ccc1O,–,4.70,–,–,–
O=C(Nc1ccc([N+](=O)[O-])cc1F)c1cc(Cl)ccc1O,–,5.25,inactive,Non-toxic,–
O=C(Nc1ccc([N+](=O)[O-])cc1Cl)c1cc(Cl)ccc1O [NICLOSAMIDE],–,5.25,inactive,Non-toxic,–
O=C(Nc1ccccc1)c1cc(Cl)ccc1O,Permeable,–,inactive,Non-toxic,"Activity (HCT-116 [6]): Active; Activity (Lymphoblastoid cell [7]): Active; Activity (Lymphoblastoid cell [8]): Active; Activity (Lymphoblastoid cell [9]): Active; Activity (Lymphoblastoid cell [10]): Not active; The Result Suggests That Cell Surface Hdl Scavenger Receptor B, Type 1 (Sr-B1) May Be Involved In Mechanism Of Action; Activity (Lymphoblastoid cell [11]): Active; Activity (Lymphoblastoid cell [12]): Active; Activity (Lymphoblastoid cell [13]): Active; Activity (Lymphoblastoid cell [14]): Active; Activity (HCT-116 [15]): Active; Activity (Lymphoblastoid cell [16]): Active; Activity (Lymphoblastoid cell [17]): Active; Activity (Lymphoblastoid cell [18]): Active; Activity (Lymphoblastoid cell [19]): Active; Activity (Lymphoblastoid cell [20]): inactive; Activity (Lymphoblastoid cell [21]): Active; Activity (Lymphoblastoid cell [22]): Active; Activity (Lymphoblastoid cell [23]): Not active; The Result Suggests That Cell Surface Hdl Scavenger Receptor B, Type 1 (Sr-B1) May Be Involved In Mechanism Of Action; Activity (Lymphoblastoid cell [24]): Active; Activity (HCT-116 [5]): Non-toxic"
CC(C)C[C@@H](C=O)NC(=O)[C@H](CC(C)C)NC(=O)[C@H](CC(C)C)NC(=O)OCc1ccccc1 [MG-132] (Cbz-Leu-Leu-Leu-aldehyde),–,4.86,–,–,–

# The remaining compounds from weak to strong by pEC50 [4], led by results:
permeability [1],pEC50 [4],Compound,Activity (HCT-116 [2]),Activity (HCT-116 [3]),other results
–,4.66,O=C(Nc1ccc([N+](=O)[O-])cc1)c1cccc2ccccc12,–,–,–
Permeable,5.01,N#Cc1ccc(NC(=O)c2cc(Cl)ccc2O)cc1,inactive,Non-toxic,Activity (HCT-116 [5]): Non-toxic
Permeable,5.08,O=C(Nc1cccc([N+](=O)[O-])c1)c1cc(Cl)ccc1O,inactive,Non-toxic,Activity (HCT-116 [5]): Non-toxic
Permeable,5.61,O=C(Nc1ccc([N+](=O)[O-])cc1)c1cc(Cl)ccc1O,inactive,–,–
